Data published in ChEMBL document CHEMBL2177000, “Pharmacokinetic optimization of class-selective histone deacetylase inhibitors and identification of associated candidate predictive biomarkers of hepatocellular carcinoma tumor response” (J Med Chem, 2012).

How the values were obtained:
[1] = Clearance in BALB/C mouse at 10 mg/kg, po or 2 mg/kg, iv by LC-MS/MS method; format: ADME, organism-based; settings: in vivo
Procedure, shortened: (§1)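 Female-unspecified BALB/C nude mice (15−20 g, N = 16 per arm); iv bolus 2 mg/kg in 5% DMSO/40% PEG400/55% saline and/or oral gavage 10 mg/kg as 0.445% microcrystalline cellulose microsuspension. Blood sampled at nine (iv) or eight (po) time points into sodium heparin tubes; plasma by LC-MS/MS; noncompartmental analysis.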

[2] = AUC in BALB/C mouse at 10 mg/kg, po or 2 mg/kg, iv by LC-MS/MS method; format: ADME, organism-based, Plasma; settings: BALB/C, plasma; procedure, shortened: as §1
[3] = Clearance in mouse liver microsomes at 1 uM incubated for 10 mins by LC-MS/MS method; format: ADME, Microsome
Procedure, shortened: (§2)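 Liver microsomes (human or mouse, 0.5 mg/mL) in 100 mM potassium phosphate pH 7.4 with 1 μM compound, prewarmed 10 min at 37 °C, started with NADPH (10 mM); stopped at 0, 3, 6, 9, 15, 30 min with ice-cold methanol containing tolbutamide internal standard; LC-MS/MS. Hepatic clearance (mL/min/kg) calculated from intrinsic clearance.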

[4] = Oral bioavailability in BALB/C mouse at 10 mg/kg by LC-MS/MS method; format: ADME, organism-based; settings: BALB/C, in vivo
Procedure, shortened: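 Bioavailability from single-dose iv (2 mg/kg, 5% DMSO/40% PEG400/55% saline) and oral gavage (10 mg/kg, 0.445% microcrystalline cellulose microsuspension) studies in BALB/C nude mice (N = 16 per arm); plasma at eight (po) or nine (iv) time points, LC-MS/MS, noncompartmental analysis.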

[5] = Volume of distribution at steady state in BALB/C mouse at 10 mg/kg, po or 2 mg/kg, iv by LC-MS/MS method; format: ADME, organism-based; design: unit not given here; settings: in vivo, read-out: Vdss
Procedure, shortened: (§3)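 Single-dose PK: iv bolus 2 mg/kg in 5% DMSO/40% PEG400/55% saline and/or oral gavage 10 mg/kg as 0.445% microcrystalline cellulose microsuspension; BALB/C nude mice (15−20 g, N = 16 per arm) or male Sprague−Dawley rats (250 ± 20 g, N = 3). Blood at eight (po) or nine (iv) time points into sodium heparin, plasma by LC-MS/MS, noncompartmental analysis.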

[6] = Tmax in BALB/C mouse at 10 mg/kg, po or 2 mg/kg, iv by LC-MS/MS method; format: ADME, organism-based; settings: BALB/C, in vivo; procedure, shortened: as §3
[7] = Half life in BALB/C mouse at 10 mg/kg, po or 2 mg/kg, iv by LC-MS/MS method; format: ADME, organism-based; settings: BALB/C, in vivo; procedure, shortened: as §1
[8] = Cmax in BALB/C mouse at 10 mg/kg, po or 2 mg/kg, iv by LC-MS/MS method; format: ADME, organism-based; settings: BALB/C, in vivo; procedure, shortened: as §1
[9] = target: Histone deacetylase (Homo sapiens) (UniProt Q13547+O15379+Q9UBN7+Q92769+Q9UQL6+Q8WUI4+Q9BY41+Q96DB2+P56524+Q9UKV0+Q969S8); test: Inhibition of Class 1 histone deacetylase in human HeLa cells assessed as induction in p21 protein expression at 3 uM incubated for 16 hrs by luciferase reporter gene assay relative to HDAC inhibitor entinostat; format: cell-based; design: scale not given: the % may be the effect or the level left
Cytochrome P450 2C19 = Cytochrome P450 2C19 (Homo sapiens, UniProt P33261); test: Inhibition of CYP2C19 in human liver microsomes in presence of NADPH by LC-MS/MS method; format: ADME, Microsome
Sequence of Cytochrome P450 2C19 (P33261 whole entry): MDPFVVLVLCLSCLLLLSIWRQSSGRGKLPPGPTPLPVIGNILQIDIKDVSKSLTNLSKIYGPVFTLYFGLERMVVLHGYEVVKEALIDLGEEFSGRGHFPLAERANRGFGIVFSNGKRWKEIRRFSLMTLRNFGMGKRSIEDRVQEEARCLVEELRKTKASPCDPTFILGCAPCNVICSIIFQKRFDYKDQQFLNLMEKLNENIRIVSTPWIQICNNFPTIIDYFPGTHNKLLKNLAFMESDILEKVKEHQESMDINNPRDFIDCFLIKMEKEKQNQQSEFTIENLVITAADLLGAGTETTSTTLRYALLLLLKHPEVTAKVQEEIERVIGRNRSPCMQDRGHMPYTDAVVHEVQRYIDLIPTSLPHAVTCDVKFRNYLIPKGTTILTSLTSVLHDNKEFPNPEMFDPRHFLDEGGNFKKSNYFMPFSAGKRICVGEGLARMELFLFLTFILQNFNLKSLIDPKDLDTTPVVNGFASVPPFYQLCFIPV

Cytochrome P450 3A4 = Cytochrome P450 3A4 (Homo sapiens, UniProt P08684); test: Inhibition of CYP3A4 in human liver microsomes in presence of NADPH by LC-MS/MS method; format: ADME, Microsome
Sequence of Cytochrome P450 3A4 (P08684 whole entry): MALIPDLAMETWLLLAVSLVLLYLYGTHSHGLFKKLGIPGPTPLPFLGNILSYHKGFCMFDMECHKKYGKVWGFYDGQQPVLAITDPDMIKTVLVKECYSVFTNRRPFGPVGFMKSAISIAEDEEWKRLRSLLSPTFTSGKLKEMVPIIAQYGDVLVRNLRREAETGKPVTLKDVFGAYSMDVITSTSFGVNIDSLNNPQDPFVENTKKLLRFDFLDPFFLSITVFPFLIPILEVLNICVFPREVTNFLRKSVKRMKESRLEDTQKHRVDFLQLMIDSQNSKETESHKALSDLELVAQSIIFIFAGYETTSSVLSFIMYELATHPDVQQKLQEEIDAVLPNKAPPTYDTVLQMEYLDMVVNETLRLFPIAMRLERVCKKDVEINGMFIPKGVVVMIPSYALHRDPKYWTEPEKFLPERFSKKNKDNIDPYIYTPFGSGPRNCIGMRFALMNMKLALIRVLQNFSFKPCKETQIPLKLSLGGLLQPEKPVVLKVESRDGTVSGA

Cytochrome P450 2C9 = Cytochrome P450 2C9 (Homo sapiens, UniProt P11712); test: Inhibition of CYP2C9 in human liver microsomes in presence of NADPH by LC-MS/MS method; format: ADME, Microsome
Sequence of Cytochrome P450 2C9 (P11712 whole entry): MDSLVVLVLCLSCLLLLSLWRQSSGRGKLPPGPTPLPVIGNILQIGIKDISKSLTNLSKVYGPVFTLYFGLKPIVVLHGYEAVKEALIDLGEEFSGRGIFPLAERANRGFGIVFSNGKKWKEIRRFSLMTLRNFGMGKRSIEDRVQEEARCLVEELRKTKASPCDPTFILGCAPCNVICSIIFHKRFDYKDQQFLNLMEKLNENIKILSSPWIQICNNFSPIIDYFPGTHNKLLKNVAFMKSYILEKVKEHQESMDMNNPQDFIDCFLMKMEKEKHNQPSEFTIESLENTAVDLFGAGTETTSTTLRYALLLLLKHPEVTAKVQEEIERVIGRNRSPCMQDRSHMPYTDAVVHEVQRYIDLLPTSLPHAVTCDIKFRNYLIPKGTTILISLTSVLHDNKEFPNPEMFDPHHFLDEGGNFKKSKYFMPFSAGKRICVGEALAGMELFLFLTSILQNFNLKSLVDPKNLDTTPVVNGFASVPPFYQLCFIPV

Cytochrome P450 1A2 = target: T1, Cytochrome P450 1A2 (Homo sapiens, UniProt P05177); test: Inhibition of CYP1A2 in human liver microsomes in presence of NADPH by LC-MS/MS method; format: ADME, Microsome
T1 sequence (P05177 whole entry): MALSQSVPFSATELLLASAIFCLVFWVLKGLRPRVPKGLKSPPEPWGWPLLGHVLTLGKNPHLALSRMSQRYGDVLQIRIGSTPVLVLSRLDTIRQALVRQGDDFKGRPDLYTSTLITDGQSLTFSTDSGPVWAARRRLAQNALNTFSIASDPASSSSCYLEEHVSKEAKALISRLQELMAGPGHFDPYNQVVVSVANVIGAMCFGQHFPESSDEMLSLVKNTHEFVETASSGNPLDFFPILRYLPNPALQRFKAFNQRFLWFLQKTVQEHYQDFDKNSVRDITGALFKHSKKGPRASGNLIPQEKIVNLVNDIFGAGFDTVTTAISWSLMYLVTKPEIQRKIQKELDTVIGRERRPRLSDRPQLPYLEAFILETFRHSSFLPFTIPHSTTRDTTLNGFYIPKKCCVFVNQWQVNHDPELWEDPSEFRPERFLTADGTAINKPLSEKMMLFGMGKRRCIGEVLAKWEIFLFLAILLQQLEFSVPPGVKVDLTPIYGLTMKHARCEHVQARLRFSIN

[10] = target: Voltage-gated inwardly rectifying potassium channel KCNH2 (Homo sapiens, UniProt Q12809); test: Inhibition of human ERG expressed in CHO cells by patch clamp method; format: cell-based
Sequence of Voltage-gated inwardly rectifying potassium channel KCNH2 (Q12809 whole entry): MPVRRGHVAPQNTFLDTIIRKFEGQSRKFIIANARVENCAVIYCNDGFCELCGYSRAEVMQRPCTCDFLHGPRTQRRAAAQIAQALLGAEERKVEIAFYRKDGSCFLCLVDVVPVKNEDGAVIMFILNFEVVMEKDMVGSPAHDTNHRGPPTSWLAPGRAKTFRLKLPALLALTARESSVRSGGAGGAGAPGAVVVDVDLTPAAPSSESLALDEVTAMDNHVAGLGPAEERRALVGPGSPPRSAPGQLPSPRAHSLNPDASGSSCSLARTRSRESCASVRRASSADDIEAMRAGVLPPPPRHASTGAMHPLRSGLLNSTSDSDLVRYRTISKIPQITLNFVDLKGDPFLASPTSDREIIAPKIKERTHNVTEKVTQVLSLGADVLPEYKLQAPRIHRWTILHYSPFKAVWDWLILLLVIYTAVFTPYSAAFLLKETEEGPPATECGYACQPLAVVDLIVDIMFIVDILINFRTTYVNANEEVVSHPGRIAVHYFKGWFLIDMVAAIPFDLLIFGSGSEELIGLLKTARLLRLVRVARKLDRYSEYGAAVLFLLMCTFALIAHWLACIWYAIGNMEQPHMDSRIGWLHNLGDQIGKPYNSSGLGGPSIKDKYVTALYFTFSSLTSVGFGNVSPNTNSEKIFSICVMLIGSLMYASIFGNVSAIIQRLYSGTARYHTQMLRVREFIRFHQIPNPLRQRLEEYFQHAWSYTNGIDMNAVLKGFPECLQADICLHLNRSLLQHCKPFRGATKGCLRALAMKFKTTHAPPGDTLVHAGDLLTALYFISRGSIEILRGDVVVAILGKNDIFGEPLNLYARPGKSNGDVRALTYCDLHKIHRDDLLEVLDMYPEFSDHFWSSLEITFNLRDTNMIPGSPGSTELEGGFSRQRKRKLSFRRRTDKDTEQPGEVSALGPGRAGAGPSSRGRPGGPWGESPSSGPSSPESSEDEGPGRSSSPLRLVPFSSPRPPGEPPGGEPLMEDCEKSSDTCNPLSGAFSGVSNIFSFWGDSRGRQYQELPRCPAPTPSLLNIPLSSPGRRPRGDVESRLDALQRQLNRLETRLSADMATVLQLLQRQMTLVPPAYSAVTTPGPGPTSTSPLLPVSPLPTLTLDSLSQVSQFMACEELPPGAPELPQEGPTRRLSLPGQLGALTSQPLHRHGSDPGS

Cytochrome P450 2D6 = Cytochrome P450 2D6 (Homo sapiens, UniProt P10635); test: Inhibition of CYP2D6 in human liver microsomes in presence of NADPH by LC-MS/MS method; format: ADME, Microsome
Sequence of Cytochrome P450 2D6 (P10635 whole entry): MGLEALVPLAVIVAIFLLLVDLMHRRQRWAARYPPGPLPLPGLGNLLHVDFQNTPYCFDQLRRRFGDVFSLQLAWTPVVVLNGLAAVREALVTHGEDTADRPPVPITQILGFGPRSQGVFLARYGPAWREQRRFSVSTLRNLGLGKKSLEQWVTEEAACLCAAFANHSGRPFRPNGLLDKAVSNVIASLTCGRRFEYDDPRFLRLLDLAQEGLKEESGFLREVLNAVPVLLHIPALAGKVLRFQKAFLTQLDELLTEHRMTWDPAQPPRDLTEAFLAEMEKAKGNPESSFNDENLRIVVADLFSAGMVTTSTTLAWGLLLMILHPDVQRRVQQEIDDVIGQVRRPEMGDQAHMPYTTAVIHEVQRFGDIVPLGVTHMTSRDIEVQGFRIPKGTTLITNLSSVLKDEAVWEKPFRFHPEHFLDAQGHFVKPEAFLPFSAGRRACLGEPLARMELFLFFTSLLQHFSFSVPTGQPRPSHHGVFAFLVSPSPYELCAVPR

[11] = Clearance in human liver microsomes at 1 uM incubated for 10 mins by LC-MS/MS method; format: ADME, Microsome; procedure, shortened: as §2
[12] = AUC in BALB/C mouse at 5 mg/kg, po or 1 mg/kg, iv by LC-MS/MS method; format: ADME, organism-based; settings: plasma
Procedure, shortened: (§4)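 BALB/C nude mice (15−20 g) given 5 mg/kg po and 1 mg/kg iv; blood collected at eight (po) or nine (iv) time points into sodium heparin tubes, plasma stored at −20 °C, measured by LC-MS/MS and analysed noncompartmentally.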

[13] = Half life in BALB/C mouse at 5 mg/kg, po or 1 mg/kg, iv by LC-MS/MS method; format: ADME, organism-based; settings: in vivo; procedure, shortened: as §4
[14] = Oral bioavailability in BALB/C mouse at 5 mg/kg by LC-MS/MS method; format: ADME, organism-based; settings: in vivo; procedure, shortened: as §4
[15] = Cmax in BALB/C mouse at 5 mg/kg, po or 1 mg/kg, iv by LC-MS/MS method; format: ADME, organism-based; settings: in vivo; procedure, shortened: as §4
[16] = Clearance in BALB/C mouse at 5 mg/kg, po or 1 mg/kg, iv by LC-MS/MS method; format: ADME, organism-based; settings: in vivo; procedure, shortened: as §4
[17] = Volume of distribution at steady state in BALB/C mouse at 5 mg/kg, po or 1 mg/kg, iv by LC-MS/MS method; format: ADME, organism-based; settings: in vivo, read-out: Vdss
Procedure, shortened: (§5)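 Nude-mouse PK at reduced doses, 1 mg/kg iv bolus (5% DMSO, 40% PEG400, 55% saline) and 5 mg/kg oral gavage (microcrystalline cellulose microsuspension); plasma from serial heparinized blood samples (eight po, nine iv time points) quantified by LC-MS/MS, parameters by noncompartmental methods.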

[18] = Tmax in BALB/C mouse at 5 mg/kg, po or 1 mg/kg, iv by LC-MS/MS method; format: ADME, organism-based; settings: in vivo; procedure, shortened: as §5
Bel-7402 = format: functional, Homo sapiens
BGC-823 = format: functional, Homo sapiens
SK-HEP1 = format: functional, Homo sapiens
HGC-27 = format: functional, Homo sapiens
SGC-7901 = format: functional, Homo sapiens
SMMC-7721 = format: functional, Homo sapiens
MGC-803 = format: functional, Homo sapiens

SMILES	clearance [1] [mL/min/kg]	AUC [2] [ng·h/mL]	CLhep predicted at 1 µM [3] [mL/min/kg]	bioavailability [4] [%]	Vd [5]	Tmax [6] [h]	half-life [7] [h]	Cmax [8] [ng/mL]	Activity [9] [%]	CLhep predicted at 1 µM [11] [mL/min/kg]	further results
Nc1ccccc1NC(=O)/C=C/c1ccc([C@H]2CN(CCO)C[C@@H]2C(=O)Nc2ccc(Cl)cc2)cc1 (racemic)	20	7100	24	58	4.1	0.25	15	957	100	11	IC50 (Cytochrome P450 2C19): 10 µM; IC50 (Cytochrome P450 3A4): 2 µM; IC50 (Cytochrome P450 2C9): 3 µM; IC50 (Cytochrome P450 1A2): 26 µM; IC50 [10]: 15 µM; IC50 (Cytochrome P450 2D6): 2 µM
CC(C)(O)CN1C[C@H](C(=O)Nc2ccc(Cl)cc2)[C@@H](c2ccc(/C=C/C(=O)Nc3ccccc3N)cc2)C1 (racemic)	33	5650	34	100	3.7	1	6.5	1100	230	14	IC50 (Cytochrome P450 2C19): 7 µM; IC50 (Cytochrome P450 3A4): 3 µM; IC50 (Cytochrome P450 2C9): 4 µM; IC50 (Cytochrome P450 1A2): 7 µM; IC50 (Cytochrome P450 2D6): 0.7 µM
CC(C)(CO)N1C[C@H](C(=O)Nc2ccc(Cl)cc2)[C@@H](c2ccc(/C=C/C(=O)Nc3ccccc3N)cc2)C1 (racemic)	27	743	40	12	6.6	2	1.1	337	260	12	–
Nc1ccccc1NC(=O)c1ccc(CNC(=O)OCc2cccnc2)cc1 [ENTINOSTAT]	–	–	–	–	–	–	–	–	–	–	GI90 (Bel-7402): 8 µM; GI90 (BGC-823): 7.1 µM; GI90 (SK-HEP1): 13 µM; GI90 (HGC-27): >30 µM; GI90 (SGC-7901): 2.5 µM; GI90 (SMMC-7721): 11 µM; GI90 (MGC-803): 8.9 µM

Second part, led by results:

clearance [1] [mL/min/kg]	AUC [2] [ng·h/mL]	CLhep predicted at 1 µM [3] [mL/min/kg]	bioavailability [4] [%]	Vd [5]	Tmax [6] [h]	half-life [7] [h]	Cmax [8] [ng/mL]	Activity [9] [%]	CLhep predicted at 1 µM [11] [mL/min/kg]	SMILES	further results
53	911	46	29	7.2	1	4	262	180	–	CN1C[C@H](C(=O)Nc2ccc(F)c(F)c2)[C@@H](c2ccc(/C=C/C(=O)Nc3ccccc3N)cc2)C1 (racemic)	–
–	–	36	–	–	–	–	–	100	6	CN1C[C@H](C(=O)Nc2ccc(Cl)cc2)[C@@H](c2ccc(/C=C/C(=O)Nc3ccccc3N)cn2)C1 (racemic)	AUC [12]: 204 ng·h/mL; half-life [13]: 4.6 h; bioavailability [14]: 19%; Cmax [15]: 60 ng/mL; clearance [16]: 79 mL/min/kg; Vd [17]: 4 L; Tmax [18]: 0.17 h
–	–	34	–	–	–	–	–	250	5	CN1C[C@H](C(=O)Nc2ccc(F)cc2)[C@@H](c2ccc(/C=C/C(=O)Nc3ccccc3N)cc2)C1 (racemic)	AUC [12]: 624 ng·h/mL; half-life [13]: 5 h; bioavailability [14]: 95%; Cmax [15]: 170 ng/mL; clearance [16]: 127 mL/min/kg; Vd [17]: 16 L; Tmax [18]: 2 h
